The target in assay [1] is T1, Metallo-beta-lactamase type 2 (Klebsiella pneumoniae, UniProt C7C422). Briefly: Inhibition of Klebsiella pneumoniae metallo-beta-lactamase NDM-1 expressed in Escherichia coli BL21(DE3) cells preincubated for 60 min followed by addition of cefazolin as substrate by spectrometry method. A digest of the protocol:
(§1)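 Purified recombinant MβL preincubated with inhibitor for 60 min, then hydrolysis followed by UV spectrometry. Substrate was cefazolin, or imipenem for ImiS, at 26–160 μM. Inhibitor ranged 15 nM to 10 μM. IC50 was the concentration giving a 50% drop in enzyme activity, calculated from kinetic data.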

Assay [2] deals with Stenotrophomonas maltophilia. Briefly: Inhibition of Stenotrphomonas maltophilia metallo-beta-lactamase L1 up to 10 uM preincubated for 60 min followed by addition of cefazolin as substrate by spectrometry method. A digest of the protocol: as §1
Assay [3] has as its system Aeromonas veronii bv. sobria. Description: Inhibition of Aeromonas veronii bv. sorbia Metallo-beta-lactamase ImiS up to 10 uM preincubated for 60 min followed by addition of imipenem as substrate by spectrometry method. The essentials:
as §1

For assay [4], the target named is Metallo-beta-lactamase type 2 (Bacteroides fragilis) (UniProt P25910). Description: Inhibition of Bacteroides fragilis CcrA metallo-beta-lactamase up to 10 uM preincubated for 60 min followed by addition of cefazolin as substrate by spectrometry method. A digest of the protocol: as §1
Assay [5] deals with T1, Metallo-beta-lactamase type 2. Briefly: Mixed type inhibition of Klebsiella pneumoniae metallo-beta-lactamase NDM-1 expressed in Escherichia coli BL21(DE3) cells assessed as hydrolysis of cefazolin preincubated for 60 min followed by addition of cefazolin by Lineweaver-Burk plot analysis. A digest of the protocol:
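Purified recombinant NDM-1 preincubated with inhibitor for 60 min. Cefazolin hydrolysis was then followed by UV spectrometry, with substrate varied 26–160 μM and inhibitor at 0, 0.25, 0.5 and 1.0 μM. Mode was taken from Lineweaver–Burk plots. Ki came from replots of slope and intercept […].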

The structures appear in SMILES notation. Activity calls are given as the source filed them. No cut-off for these calls is given here.

Chain of Metallo-beta-lactamase type 2 (Bacteroides fragilis) (P25910 whole entry): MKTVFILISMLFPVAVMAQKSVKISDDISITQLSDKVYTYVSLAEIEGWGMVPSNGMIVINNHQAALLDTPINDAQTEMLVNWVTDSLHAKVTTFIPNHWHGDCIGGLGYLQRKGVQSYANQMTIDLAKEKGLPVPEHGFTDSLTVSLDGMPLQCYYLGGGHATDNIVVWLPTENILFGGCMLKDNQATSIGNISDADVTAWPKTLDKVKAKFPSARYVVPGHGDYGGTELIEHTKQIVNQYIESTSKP
T1 sequence (C7C422 whole entry): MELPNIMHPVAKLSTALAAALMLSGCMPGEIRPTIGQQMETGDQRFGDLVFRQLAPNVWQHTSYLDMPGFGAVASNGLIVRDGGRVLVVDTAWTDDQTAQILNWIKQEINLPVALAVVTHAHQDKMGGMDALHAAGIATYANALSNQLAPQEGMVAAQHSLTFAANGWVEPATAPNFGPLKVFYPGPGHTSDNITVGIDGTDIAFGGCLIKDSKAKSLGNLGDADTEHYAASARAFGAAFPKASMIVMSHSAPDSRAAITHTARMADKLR

The term IC50 denotes the concentration that inhibits the measured activity by half. Lower therefore signals higher potency. `Cc1ccccc1NC(=O)CSc1nnc(-c2ccccc2N)[nH]1` had an IC50 in assay [1] of 1900 nM. Besides, the inhibition result in assay [2], in assay [3] and in assay [4] was “inactive” each time.
With `O=C(CSc1nnc(-c2ccc(O)cc2)[nH]1)Nc1ccccc1Cl`, the midpoint of inhibition in assay [1], the IC50, lay at 520 nM. Moreover, the inhibition entry in assay [2], in assay [3] and in assay [4] was “inactive” in each case.
`O=C(CSc1nnc(-c2ccccc2O)[nH]1)Nc1ccccc1Cl`: the IC50 in assay [1] stood at 980 nM. The inhibition result in assay [2], in assay [3] and in assay [4] was “inactive” in each case.
On to `CCCCc1ccc(NC(=O)CSc2nnc(-c3ccccc3)[nH]2)cc1`, for which half-maximal inhibition in assay [1] (IC50) was put at 150 nM. The inhibition result in assay [2], in assay [3] and in assay [4] was “inactive” in each case.
The compound `CCc1ccccc1NC(=O)CSc1nnc(-c2ccc(O)cc2)[nH]1` yielded an IC50 in assay [1] of 1500 nM. The inhibition result in assay [2], in assay [3] and in assay [4] was “inactive” throughout.
With `O=C(CSc1nnc(-c2ccccc2)[nH]1)Nc1ccccc1`, in assay [1], the IC50 worked out at 170 nM. For the same compound, the inhibition result in assay [2], in assay [3] and in assay [4] was “inactive” throughout.
Take `O=C(CSc1nnc(-c2ccccc2)[nH]1)Nc1ccccc1Cl`: the IC50 in assay [1] worked out at 350 nM. Besides, the inhibition result in assay [2], in assay [3] and in assay [4] was “inactive” throughout.
Turning to `CCc1ccccc1NC(=O)CSc1nnc(-c2ccccc2O)[nH]1`, the IC50 in assay [1] was determined as 930 nM. For the same compound, the inhibition entry in assay [2], in assay [3] and in assay [4] was “inactive” each time.
Take `O=C(CSc1nnc(-c2ccc(O)cc2)[nH]1)Nc1ccccc1`: the IC50 in assay [1] was 1200 nM. For the same compound, the inhibition result in assay [2], in assay [3] and in assay [4] was “inactive” throughout.
Take `CCCCc1ccc(NC(=O)CSc2nnc(-c3ccccc3O)[nH]2)cc1`: the IC50 in assay [1] came out at 160 nM. In addition, the inhibition result in assay [2], in assay [3] and in assay [4] was “inactive” throughout.
Compound `CCCCc1ccc(NC(=O)CSc2nnc(-c3ccc(O)cc3)[nH]2)cc1` came in with an IC50 in assay [1] of 480 nM. The inhibition entry in assay [2], in assay [3] and in assay [4] was “inactive” in each case.
As a reminder, the Ki is a dissociation constant, usually derived from enzyme kinetics or from competition with a known ligand. As for `CCCCc1ccc(NC(=O)CSc2nnc(-c3ccccc3N)[nH]2)cc1`, in assay [1], the IC50 worked out at 160 nM. Besides, the Ki in assay [5] stood at 490 nM. The inhibition entry in assay [2], in assay [3] and in assay [4] was “inactive” in each case.
The compound `O=C(CSc1nnc(-c2ccccc2O)[nH]1)Nc1ccccc1` returned an IC50 in assay [1] of 420 nM. The inhibition result in assay [2], in assay [3] and in assay [4] was “inactive” throughout.
In turn, `O=C(CSc1nnc(-c2ccccc2O)[nH]1)Nc1cccc(Cl)c1` came in with an IC50 in assay [1] of 160 nM. Moreover, the inhibition entry in assay [2], in assay [3] and in assay [4] was “inactive” each time.
`Cc1ccccc1NC(=O)CSc1nnc(-c2ccccc2)[nH]1` showed an IC50 in assay [1] of 190 nM. Further, the inhibition result in assay [2], in assay [3] and in assay [4] was “inactive” each time.
In the case of `Nc1ccccc1-c1nnc(SCC(=O)Nc2ccccc2Cl)[nH]1`, the IC50 in assay [1] was found to be 610 nM. Further, the inhibition result in assay [2], in assay [3] and in assay [4] was “inactive” throughout.
In assay [1], `Nc1ccccc1-c1nnc(SCC(=O)Nc2cccc(Cl)c2)[nH]1` came in with an IC50 of 230 nM. In addition, the inhibition entry in assay [2], in assay [3] and in assay [4] was “inactive” throughout.
For `Cc1ccccc1NC(=O)CSc1nnc(-c2ccccc2O)[nH]1`, in assay [1], the IC50 was determined as 160 nM. Also, the inhibition result in assay [2], in assay [3] and in assay [4] was “inactive” each time.
The compound `O=C(CSc1nnc(-c2ccc(O)cc2)[nH]1)Nc1cccc(Cl)c1` yielded an IC50 in assay [1] of 370 nM. Besides, the Ki in assay [5] stood at 630 nM. The inhibition entry in assay [2], in assay [3] and in assay [4] was “inactive” throughout.
`CCc1ccccc1NC(=O)CSc1nnc(-c2ccccc2N)[nH]1` yielded an IC50 in assay [1] of 450 nM. Also, the inhibition result in assay [2], in assay [3] and in assay [4] was “inactive” in each case.
On to `CCc1ccccc1NC(=O)CSc1nnc(-c2ccccc2)[nH]1`, for which the IC50 in assay [1] stood at 990 nM. The inhibition result in assay [2], in assay [3] and in assay [4] was “inactive” in each case.
The compound `Cc1ccccc1NC(=O)CSc1nnc(-c2ccc(O)cc2)[nH]1` showed an IC50 in assay [1] of 980 nM. The inhibition result in assay [2], in assay [3] and in assay [4] was “inactive” throughout.
`O=C(CSc1nnc(-c2ccccc2)[nH]1)Nc1cccc(Cl)c1` came in with an IC50 in assay [1] of 690 nM. The inhibition entry in assay [2], in assay [3] and in assay [4] was “inactive” in each case.
With `Nc1ccccc1-c1nnc(SCC(=O)Nc2ccccc2)[nH]1`, half-maximal inhibition in assay [1] (IC50) was put at 330 nM. The inhibition entry in assay [2], in assay [3] and in assay [4] was “inactive” each time.

The values above are taken from ChEMBL document CHEMBL3808307, “Triazolylthioacetamide: A Valid Scaffold for the Development of New Delhi Metallo-β-Lactmase-1 (NDM-1) Inhibitors” (ACS Med Chem Lett, 2016).
